Data: ChEMBL document CHEMBL1817584, “Synthesis of novel fluconazoliums and their evaluation for antibacterial and antifungal activities” (2011)
Converted amounts (≈) assume the structure as drawn.

Legend:
Aspergillus fumigatus [1] = test: Antifungal activity against Aspergillus fumigatus ATCC 96918 after 24 hrs by twofold serial dilution method; format: functional; conditions: ATCC 96918, 24 h
Outline: (§1)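 A fungal spore suspension was made in sterile distilled water from a 1-day-old culture grown on Sabouraud agar, then tested against serial dilutions of compounds (DMSO stocks) to determine MIC.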

Staphylococcus aureus [2] = test: Antibacterial activity against Staphylococcus aureus ATCC 6538 after 24 hrs by twofold serial dilution method; format: functional; conditions: ATCC 6538, 24 h
Outline: (§2)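 Each bacterial suspension was adjusted with sterile saline to 1 × 10⁵ CFU. Compounds were first dissolved in DMSO as stock solutions, then diluted in Mueller–Hinton broth in twofold steps (8, 4, 2, 1, 0.5, 0.25). Dilutions were inoculated and incubated at 37 °C for 24 h, and MIC was read. DMSO plus inoculum without drug served as a solvent control.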

Escherichia coli [3] = test: Antibacterial activity against Escherichia coli ATCC 8099 after 24 hrs by twofold serial dilution method; format: functional; conditions: ATCC 8099, 24 h; outline: as §2
Bacillus subtilis = test: Antibacterial activity against Bacillus subtilis ATCC 21216 after 24 hrs by twofold serial dilution method; format: functional; conditions: ATCC 21216, 24 h; outline: as §2
Bacillus [4] = test: Antibacterial activity against Bacillus proteus ATCC 13315 after 24 hrs by twofold serial dilution method; format: functional; conditions: ATCC 13315, 24 h; outline: as §2
Staphylococcus aureus [5] = test: Antibacterial activity against methicillin-resistant Staphylococcus aureus N315 after 24 hrs by twofold serial dilution method; format: functional; conditions: N315, 24 h
Outline: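 Compounds were dissolved in DMSO as stock, then diluted twofold in Mueller–Hinton broth. Chloromycin and norfloxacin were run as reference drugs. The inoculum was adjusted in sterile saline to 1 × 10⁵ CFU, and a DMSO-plus-inoculum well served as solvent control. Plates were incubated at 37 °C for 24 h and read as MIC.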

Candida albicans = test: Antifungal activity against Candida albicans ATCC 76615 after 24 hrs by twofold serial dilution method; format: functional; conditions: ATCC 76615, 24 h; outline: as §1
Pseudomonas aeruginosa = test: Antibacterial activity against Pseudomonas aeruginosa ATCC 27853 after 24 hrs by twofold serial dilution method; format: functional; conditions: ATCC 27853, 24 h; outline: as §2
Bacillus [6] = test: Ratio of Chloromycin MIC to compound MIC for Bacillus proteus ATCC 13315; format: functional
Escherichia coli [7] = test: Ratio of Chloromycin MIC to compound MIC for Escherichia coli ATCC 8099; format: functional
Aspergillus fumigatus [8] = test: Ratio of Fluconazole MIC to compound MIC for Aspergillus fumigatus ATCC 96918

SMILES	MIC (Aspergillus fumigatus [1])	MIC (Staphylococcus aureus [2])	MIC (Escherichia coli [3])	MIC (Bacillus subtilis)	MIC (Bacillus [4])	MIC (Staphylococcus aureus [5])	MIC (Candida albicans)	MIC (Pseudomonas aeruginosa)	Ratio (Bacillus [6])	Ratio (Escherichia coli [7])	Ratio (Aspergillus fumigatus [8])
BrCCOc1ccc2ccccc2c1	> 256 µg/mL	256 µg/mL (≈ 1020 µM)	256 µg/mL (≈ 1020 µM)	> 256 µg/mL	> 256 µg/mL	> 256 µg/mL	> 256 µg/mL	> 256 µg/mL			
O=C1c2cccc3c(Br)ccc(c23)C(=O)N1CCCBr	128 µg/mL (≈ 322 µM)	128 µg/mL (≈ 322 µM)	256 µg/mL (≈ 645 µM)	> 256 µg/mL	> 256 µg/mL	> 256 µg/mL	> 256 µg/mL	> 256 µg/mL			
O=C1c2cccc3c(Br)ccc(c23)C(=O)N1CCCCCCBr	256 µg/mL (≈ 583 µM)	256 µg/mL (≈ 583 µM)	> 256 µg/mL	> 256 µg/mL	> 256 µg/mL	> 256 µg/mL	> 256 µg/mL	> 256 µg/mL			
CCCC[n+]1cnn(CC(O)(Cn2c[n+](CCCC)cn2)c2ccc(F)cc2F)c1.[Br-].[Br-]	> 256 µg/mL	> 256 µg/mL	128 µg/mL	> 256 µg/mL	256 µg/mL	> 256 µg/mL	128 µg/mL	256 µg/mL			
CCCCCCCCCCCC[n+]1cnn(CC(O)(Cn2c[n+](CCCCCCCCCCCC)cn2)c2ccc(F)cc2F)c1.[Br-].[Br-]	> 256 µg/mL	2 µg/mL	2 µg/mL	> 256 µg/mL	8 µg/mL	32 µg/mL	2 µg/mL	8 µg/mL			
CCCCCCCCCCCCCCCC[n+]1cnn(CC(O)(Cn2c[n+](CCCCCCCCCCCCCCCC)cn2)c2ccc(F)cc2F)c1.[Br-].[Br-]	> 256 µg/mL	8 µg/mL	8 µg/mL	128 µg/mL	256 µg/mL	128 µg/mL	4 µg/mL	128 µg/mL			
OC(Cn1c[n+](Cc2ccc(F)cc2F)cn1)(Cn1c[n+](Cc2ccc(F)cc2F)cn1)c1ccc(F)cc1F.[Br-].[Br-]	> 256 µg/mL	64 µg/mL	64 µg/mL	256 µg/mL	128 µg/mL	256 µg/mL	128 µg/mL	> 256 µg/mL			
OC(Cn1c[n+](Cc2ccc(Cl)cc2Cl)cn1)(Cn1c[n+](Cc2ccc(Cl)cc2Cl)cn1)c1ccc(F)cc1F.[Cl-].[Cl-]	128 µg/mL	8 µg/mL	4 µg/mL	16 µg/mL	0.5 µg/mL	4 µg/mL	16 µg/mL	4 µg/mL	32		
OC(Cn1c[n+](Cc2ccc(Cl)c(Cl)c2)cn1)(Cn1c[n+](Cc2ccc(Cl)c(Cl)c2)cn1)c1ccc(F)cc1F.[Cl-].[Cl-]	128 µg/mL	8 µg/mL	32 µg/mL	32 µg/mL	8 µg/mL	64 µg/mL	4 µg/mL	16 µg/mL			
OC(Cn1c[n+](Cc2ccccc2Cl)cn1)(Cn1c[n+](Cc2ccccc2Cl)cn1)c1ccc(F)cc1F.[Cl-].[Cl-]	32 µg/mL	32 µg/mL	128 µg/mL	256 µg/mL	8 µg/mL	256 µg/mL	128 µg/mL	> 256 µg/mL			
OC(Cn1c[n+](Cc2cccc(Cl)c2)cn1)(Cn1c[n+](Cc2cccc(Cl)c2)cn1)c1ccc(F)cc1F.[Cl-].[Cl-]	256 µg/mL	4 µg/mL	32 µg/mL	64 µg/mL	128 µg/mL	32 µg/mL	4 µg/mL	64 µg/mL			
OC(Cn1c[n+](Cc2ccc(Cl)cc2)cn1)(Cn1c[n+](Cc2ccc(Cl)cc2)cn1)c1ccc(F)cc1F.[Cl-].[Cl-]	64 µg/mL	64 µg/mL	256 µg/mL	256 µg/mL	256 µg/mL	> 256 µg/mL	256 µg/mL	16 µg/mL			
F[P-](F)(F)(F)(F)F.F[P-](F)(F)(F)(F)F.OC(Cn1c[n+](Cc2ccc(Cl)cc2Cl)cn1)(Cn1c[n+](Cc2ccc(Cl)cc2Cl)cn1)c1ccc(F)cc1F	256 µg/mL	32 µg/mL	≤ 0.25 µg/mL	32 µg/mL	1 µg/mL	32 µg/mL	128 µg/mL	64 µg/mL		256	
OC(Cn1c[n+](Cc2ccc(Cl)cc2Cl)cn1)(Cn1c[n+](Cc2ccc(Cl)cc2Cl)cn1)c1ccc(F)cc1F.[Br-].[Br-]	128 µg/mL	64 µg/mL	16 µg/mL	32 µg/mL	4 µg/mL	64 µg/mL	64 µg/mL	64 µg/mL			
OC(Cn1c[n+](Cc2ccc(Cl)cc2Cl)cn1)(Cn1c[n+](Cc2ccc(Cl)cc2Cl)cn1)c1ccc(F)cc1F.[I-].[I-]	32 µg/mL	16 µg/mL	4 µg/mL	64 µg/mL	4 µg/mL	64 µg/mL	64 µg/mL	32 µg/mL			
Cc1cccc(C[n+]2cnn(CC(O)(Cn3c[n+](Cc4cccc(C)c4)cn3)c3ccc(F)cc3F)c2)c1.[Br-].[Br-]	256 µg/mL	16 µg/mL	128 µg/mL	256 µg/mL	256 µg/mL	256 µg/mL	64 µg/mL	256 µg/mL			
OC(Cn1c[n+](Cc2ccccc2)cn1)(Cn1c[n+](Cc2ccccc2)cn1)c1ccc(F)cc1F.[Br-].[Br-]	128 µg/mL	256 µg/mL	256 µg/mL	256 µg/mL	128 µg/mL	128 µg/mL	256 µg/mL	128 µg/mL			
O=[N+]([O-])c1ccc(C[n+]2cnn(CC(O)(Cn3c[n+](Cc4ccc([N+](=O)[O-])cc4)cn3)c3ccc(F)cc3F)c2)cc1.[Br-].[Br-]	128 µg/mL	64 µg/mL	64 µg/mL	128 µg/mL	128 µg/mL	256 µg/mL	128 µg/mL	128 µg/mL			
O=C1c2cccc3c(Br)ccc(c23)C(=O)N1CCC[n+]1cnn(CC(O)(Cn2c[n+](CCCN3C(=O)c4cccc5c(Br)ccc(c45)C3=O)cn2)c2ccc(F)cc2F)c1.[Br-].[Br-]	16 µg/mL	8 µg/mL	8 µg/mL	64 µg/mL	32 µg/mL	4 µg/mL	8 µg/mL	16 µg/mL			8
O=C1c2cccc3c(Br)ccc(c23)C(=O)N1CCCCCC[n+]1cnn(CC(O)(Cn2c[n+](CCCCCCN3C(=O)c4cccc5c(Br)ccc(c45)C3=O)cn2)c2ccc(F)cc2F)c1.[Br-].[Br-]	32 µg/mL	8 µg/mL	8 µg/mL	64 µg/mL	64 µg/mL	16 µg/mL	16 µg/mL	32 µg/mL			8
Fc1ccc(Cn2cncn2)c(F)c1	> 256 µg/mL	> 256 µg/mL	> 256 µg/mL	> 256 µg/mL	> 256 µg/mL	> 256 µg/mL	> 256 µg/mL	> 256 µg/mL			
O=C1c2cccc3c(Br)ccc(c23)C(=O)N1CCCCCCn1cncn1	> 256 µg/mL	> 256 µg/mL	> 256 µg/mL	> 256 µg/mL	> 256 µg/mL	> 256 µg/mL	> 256 µg/mL	> 256 µg/mL			
CCCCCCCC[n+]1cnn(Cc2ccc(F)cc2F)c1.[Br-]	32 µg/mL	8 µg/mL	16 µg/mL	64 µg/mL	8 µg/mL	16 µg/mL	32 µg/mL	16 µg/mL			
Fc1ccc(Cn2c[n+](Cc3ccc(Cl)cc3Cl)cn2)c(F)c1.[Br-]	> 256 µg/mL	> 256 µg/mL	128 µg/mL	128 µg/mL	64 µg/mL	> 256 µg/mL	> 256 µg/mL	128 µg/mL			
Fc1ccc(Cn2c[n+](CCOc3ccc4ccccc4c3)cn2)c(F)c1.[Br-]	128 µg/mL	16 µg/mL	8 µg/mL	64 µg/mL	16 µg/mL	64 µg/mL	32 µg/mL	8 µg/mL			
O=C1c2cccc3c(Br)ccc(c23)C(=O)N1CCCCCCn1c[n+](Cc2ccc(F)cc2F)cn1.[Br-]	64 µg/mL	16 µg/mL	32 µg/mL	128 µg/mL	16 µg/mL	64 µg/mL	64 µg/mL	8 µg/mL			
OC(Cn1cncn1)(Cn1cncn1)c1ccc(F)cc1F [FLUCONAZOLE]	256 µg/mL (≈ 836 µM)						0.5 µg/mL (≈ 1.63 µM)				
CCn1cc(C(=O)O)c(=O)c2cc(F)c(N3CCNCC3)cc21 [NORFLOXACIN]		8 µg/mL (≈ 25.1 µM)	0.5 µg/mL (≈ 1.57 µM)	1 µg/mL (≈ 3.13 µM)	1 µg/mL (≈ 3.13 µM)	1 µg/mL (≈ 3.13 µM)		2 µg/mL (≈ 6.26 µM)			
